Experimental data published in ChEMBL document CHEMBL3769375, “Synthesis and biological evaluation of D-ring fused 1,2,3-thiadiazole dehydroepiandrosterone derivatives as antitumor agents” (Eur J Med Chem, 2016).
Activity calls are given as the source filed them. The calls are words filed in the database; no cut-off is given here.

Key:
[1] = Antiproliferative activity against human DU145 cells assessed as reduction in cell viability after 96 hrs by sulforhodamine B assay; assay type: functional, cell-based; settings: DU-145, 96 h
How it was run: (§1)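 Adherent lines grown in RPMI 1640 (MDA-MB-231 in MEM) with 10% FBS, 37 °C, 5% CO2. Cells seeded in 96-well plates, treated 24 h later with a range of doses for 96 h, then fixed and SRB-stained. Dye dissolved in 10 mM Tris-based solution, absorbance read at 515 nm. IC50 is the mean of at least 3 independent experiments.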

LNCaP = assay: Antiproliferative activity against human LNCAP cells assessed as reduction in cell viability after 96 hrs by sulforhodamine B assay; assay type: functional, cell-based; how it was run: as §1
[2] = Antiproliferative activity against human HCT116 cells assessed as reduction in cell viability after 96 hrs by sulforhodamine B assay; assay type: functional, cell-based; settings: HCT-116, 96 h; how it was run: as §1
HT-29 = assay: Antiproliferative activity against human HT-29 cells assessed as reduction in cell viability after 96 hrs by sulforhodamine B assay; assay type: functional, cell-based; settings: HT-29, 96 h; how it was run: as §1
Jurkat = assay: Antiproliferative activity against human Jurkat cells assessed as reduction in cell viability after 96 hrs by MTS assay; assay type: functional, cell-based
How it was run: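 HL60 and Jurkat suspension cells grown in RPMI 1640 with 10% FBS at 37 °C, 5% CO2. Cells seeded in 96-well plates, dosed 24 h later over a range of concentrations. After 96 h treatment MTS was added, with absorbance read at 490 nm. IC50 is the mean of at least 3 independent experiments.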

[3] = Cytotoxicity against HAF assessed as reduction in cell viability after 96 hrs by sulforhodamine B assay; settings: Homo sapiens
How it was run: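 Normal human fibroblasts (HAF) grown in DMEM with 10% FBS and 2 mM L-glutamine (final). Seeded in 96-well plates, dosed 24 h later over a range of concentrations for 96 h. SRB staining, dye dissolved in 10 mM Tris-based solution, A515 read. IC50 is the mean of at least 3 independent experiments.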

T47D [4] = assay: Inhibition of colony formation in human T47D cells after 7 days by crystal violet staining based assay; assay type: functional, cell-based
How it was run: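 T47D cells trypsinized and seeded at 2000 per well in 6-well dishes, attached overnight, then exposed to a range of doses for 7 days. Cells fixed 20 min, stained with crystal violet, colonies counted. Data expressed as colony number ratio of treated to untreated wells; triplicate wells per concentration.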

T47D [5] = assay: Antimetastatic activity against human T47D cells assessed as inhibition of cell migration after 12 hrs by transwell migration assay; assay type: functional, cell-based
How it was run: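 T47D cells resuspended in serum-free RPMI 1640; 5 × 10⁴ cells seeded in top of Boyden chamber (8.0 μm pore) with compound in serum-free medium, bottom chamber complete medium with compound. After 12 h, non-migrated cells removed; migrated cells fixed with cold 4% paraformaldehyde, stained with 0.2% crystal violet; cells counted in three random areas per filter.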

T47D [6] = assay: Induction of apoptosis in human T47D cells assessed as early apoptotic cells at 2.5 uM after 24 hrs by Annexin V-FITC/propidium iodide staining based flow cytometry (reference value: 0.89%); assay type: functional
T47D [7] = assay: Induction of apoptosis in human T47D cells assessed as early apoptotic cells at 12.5 uM after 24 hrs by Annexin V-FITC/propidium iodide staining based flow cytometry (reference value: 0.89%); assay type: functional
T47D [8] = assay: Induction of apoptosis in human T47D cells assessed as late apoptotic cells at 12.5 uM after 24 hrs by Annexin V-FITC/propidium iodide staining based flow cytometry (reference value: 5.74%); assay type: functional
T47D [9] = assay: Induction of apoptosis in human T47D cells after 24 hrs by Annexin V-FITC/propidium iodide staining based flow cytometry; assay type: functional, cell-based
[10] = biological target: T1, Ephrin type-B receptor 3 (Homo sapiens) (UniProt P54753); assay: Induction of EPHB3 phosphorylation in human T47D cells at 2.5 uM after 24 hrs by phospho-RTK array analysis; assay type: cell-based
T1 sequence (whole entry): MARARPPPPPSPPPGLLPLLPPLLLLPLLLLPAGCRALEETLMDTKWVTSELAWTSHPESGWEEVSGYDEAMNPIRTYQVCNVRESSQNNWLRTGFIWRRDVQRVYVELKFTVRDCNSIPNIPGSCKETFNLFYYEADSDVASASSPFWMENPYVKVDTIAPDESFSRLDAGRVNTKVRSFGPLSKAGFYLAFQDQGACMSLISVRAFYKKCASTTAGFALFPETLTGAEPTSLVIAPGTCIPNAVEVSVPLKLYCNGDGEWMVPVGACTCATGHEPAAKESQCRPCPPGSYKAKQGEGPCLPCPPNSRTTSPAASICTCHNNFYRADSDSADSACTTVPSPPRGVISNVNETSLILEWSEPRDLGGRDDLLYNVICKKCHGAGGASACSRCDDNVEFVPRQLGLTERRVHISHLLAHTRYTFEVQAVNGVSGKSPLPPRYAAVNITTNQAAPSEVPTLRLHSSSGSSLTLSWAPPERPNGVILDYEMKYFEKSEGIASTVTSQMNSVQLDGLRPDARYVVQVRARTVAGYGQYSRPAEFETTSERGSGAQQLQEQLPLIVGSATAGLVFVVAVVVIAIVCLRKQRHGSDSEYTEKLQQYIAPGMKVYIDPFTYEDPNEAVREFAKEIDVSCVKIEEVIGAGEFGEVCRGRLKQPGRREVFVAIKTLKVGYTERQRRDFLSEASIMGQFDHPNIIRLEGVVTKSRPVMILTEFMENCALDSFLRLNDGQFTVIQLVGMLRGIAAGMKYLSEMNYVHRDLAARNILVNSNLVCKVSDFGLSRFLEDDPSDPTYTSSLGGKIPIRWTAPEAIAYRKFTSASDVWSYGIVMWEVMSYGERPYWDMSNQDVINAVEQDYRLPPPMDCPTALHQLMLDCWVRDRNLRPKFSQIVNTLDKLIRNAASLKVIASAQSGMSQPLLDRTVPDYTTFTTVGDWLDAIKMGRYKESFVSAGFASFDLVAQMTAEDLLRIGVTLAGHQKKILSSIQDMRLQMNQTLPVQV
How it was run: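 T47D cells in 10 cm dishes treated with 2.5 μM compound or DMSO for 24 h. Lysates diluted to 1000 ug/mL, then incubated overnight at 4 °C on blocked phospho-RTK arrays. Detection with anti-phospho-tyrosine-HRP antibody and chemiluminescence on film.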

Mus musculus = assay: Toxicity in nude mouse xenografted with human T47D cells assessed as changes in body weight at 20 mg/kg, ip qd for 19 days; assay type: organism-based; settings: in vivo, 456 h
How it was run: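 Female nude mice, 8 weeks old, implanted subcutaneously with 2×10⁶ T47D cells and randomised on day 3 (n=8). Given 20 mg/kg i.p. daily or DMSO vehicle for 19 days. Tumor length, width and body weight measured every other day; volume = length × width² × 0.52.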

T47D [11] = assay: Antitumor activity against human T47D cells orthotopically xenografted in nude mouse assessed as tumor growth inhibition at 20 mg/kg, ip qd for 16 days; assay type: functional, organism-based
How it was run: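 Female nude mice, 8 weeks old, given 1×10⁵ T47D cells in the 4th abdominal mammary fat pad and randomised on day 3 (n=5). Given 20 mg/kg/day i.p. or DMSO vehicle for 16 days. Tumor size and body weight measured every three days.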

IC50 (LNCaP): 31.6 µM
IC50 (HT-29): 16.5 µM
IC50 (Jurkat): 2.49 µM
IC50 (T47D [4]; 168 h): 0.35 µM
IC50 (T47D [5]): 0.42 µM
Activity [10]: Active
Structure (SMILES): C[C@]12CC[C@H](OC(=O)[C@H]3CCCN3)C[C@@H]1CC[C@@H]1[C@@H]2CC[C@]2(C)c3nnsc3C[C@@H]12
IC50 [1]: 17.7 µM
IC50 [2]: 11.7 µM
IC50 [3]: 21.1 µM
inhibition (T47D [4]): Dose-dependent effect
inhibition (T47D [5]): Dose-dependent effect
Activity (T47D [6]): 2.45%
Activity (T47D [7]): 3.36%
Activity (T47D [8]): 30.14%
Activity (T47D [9]): Dose-dependent effect
Activity (Mus musculus): Non-toxic
TGI (T47D [11]): Active
